In ChEMBL document CHEMBL4706489, “Hydrogen sulfide releasing oridonin derivatives induce apoptosis through extrinsic and intrinsic pathways” (Eur J Med Chem, 2020):
Activity calls are given as the source filed them. The rule behind the calls is not given here.

Columns and labels:
HepG2 [1] = test: Induction of cell cycle arrest in human HepG2 cells assessed as accumulation at G2 phase at 2 uM after 48 hrs by propidium iodide staining based flow cytometric analysis (reference value: 16.48 to 16.97%); type: functional
K562 [2] = test: Induction of apoptosis in human K562 cells assessed as chromatin shrinking after 24 to 48 hrs by Hoechst 33258 staining based fluorescence microscopic method; type: functional, cell-based; details: dose 1-4 µM, time 24-48 hrs
Method in brief: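 K562 cells were exposed to 1.0, 2.0 or 4.0 test agent, with DMSO as vehicle control, for 24 h and 48 h. They were harvested, washed twice in PBS and stained with Hoechst 33258 (0.5 mg/mL in PBS) for 30 min in darkness. Slides were viewed by fluorescence microscopy with a DAPI filter. Three random fields of about 200 nuclei per sample were scored as % apoptotic nuclei. Three independent experiments.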

K562 [3] = test: Induction of apoptosis in human K562 cells assessed as viable cells at 1 uM after 48 hrs by annexin V FITC and propidium iodide staining based flow cytometric analysis (reference value: 96.76%); type: functional; details: read-out: Activity
K562 [4] = test: Induction of apoptosis in human K562 cells assessed as necrotic cells at 1 uM after 48 hrs by annexin V FITC and propidium iodide staining based flow cytometric analysis (reference value: 0.69%); type: functional
HepG2 [5] = test: Induction of apoptosis in human HepG2 cells assessed as early apoptotic cells at 1 uM after 48 hrs by annexin V FITC and propidium iodide staining based flow cytometric analysis (reference value: 2.89%); type: functional
HepG2 [6] = test: Induction of apoptosis in human HepG2 cells assessed as necrotic cells at 2 uM after 48 hrs by annexin V FITC and propidium iodide staining based flow cytometric analysis (reference value: 0.89%); type: functional
K562 [7] = test: Induction of mitochondrial membrane potential loss in human K562 cells after 48 hrs by JC1 staining based flow cytometric analysis; type: functional, cell-based; details: dose 0.5-2 µM
Method in brief: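 K562 and HepG2 cells in 6-well plates were exposed for 48 h at 0, 0.50, 1.0 and 2.0 µM, with DMSO vehicle control. After trypsinization, cells were stained with JC-1 (0.5 mg/mL) at 37 °C in darkness for 30 min, then washed with PBS. Membrane potential was read by flow cytometry. Mean ± SD, three independent experiments.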

K562 [8] = test: Induction of apoptosis in human K562 cells assessed as increase in DR4 protein expression at 1 uM after 24 hrs by chemiluminescence based apoptosis array method; type: functional, cell-based
Method in brief: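 K562 cells were treated with 1 test agent for 24 h. Diluted total-cell lysates were applied to a human apoptosis antibody array covering 35 apoptosis-related proteins for 24 h. Unbound protein was washed off, and arrays were probed with a biotinylated detection antibody for 1 h. Relative expression was read from chemiluminescent signal by digital imaging.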

K562 [9] = test: Antiproliferative activity against human K562 cells assessed as reduction in cell viability after 72 hrs by MTT assay; details: K562, 72 h

- IC50 (K562 [9]): 950 nM
SMILES: C=C1C(=O)[C@]23[C@H](OC(=O)CCC(=O)OCCCCCCOc4ccc(-c5cc(=S)ss5)cc4)[C@H]1CC[C@H]2[C@@]12CO[C@@]3(O)[C@@H](O)[C@@H]1C(C)(C)CC[C@@H]2OC(C)=O
- Activity (HepG2 [1]): 6.6%
- Activity (K562 [2]): Dose-dependent effect
- viability at 1 µM (K562 [3]): 79.1%
- Activity (K562 [4]): 1.16%
- Activity (HepG2 [5]): 25.53%
- Activity (HepG2 [6]): 4.42%
- Activity (K562 [7]): Dose-dependent effect
- Activity (K562 [8]): Active
